pEC50, pIC50: −log10 of the molar value. Active and inactive are the calls of the source. The rule behind the calls is not given here.
What was measured:
[1] = target: T1, Receptor tyrosine-protein kinase erbB-2 (Homo sapiens, UniProt P04626); test: Inhibition of ErbB2
[2] = target: T2, Insulin-like growth factor 1 receptor (Homo sapiens, UniProt P08069); test: Inhibition of IGF1R
[3] = target: Epidermal growth factor receptor (Homo sapiens, UniProt P04626+P00533+Q15303+P21860); test: Inhibition of EGFR L858 mutant; assay type: protein assay
Summary of the method: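 Kinase inhibition was measured in a homogeneous time-resolved fluorescence assay. The EGFR enzyme construct carries the L858R activating mutation.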

[4] = target: Epidermal growth factor receptor (Homo sapiens, UniProt P00533); test: Inhibition of EGFR phosphorylation in human MIAPaCa cells by ELISA; assay type: cell-based
[5] = target: T1, Receptor tyrosine-protein kinase erbB-2; test: Inhibition of ERBb2 phosphorylation in human BT474 cells by ELISA; assay type: cell-based, BT-474
Summary of the method: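 ErbB2 phosphorylation was read out in ELISA format in BT474 human breast tumour cells, which highly express ErbB2.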

[6] = target: T2, Insulin-like growth factor 1 receptor; test: Inhibition of IGF1R phosphorylation in human MIAPaCa cells by ELISA; assay type: cell-based
Summary of the method: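 Cellular IGF1R phosphorylation was read out in ELISA format in MiaPaCa human pancreatic carcinoma cells, which express both IGF1R and EGFR.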

[7] = Clearance in iv dosed C57BL/6 mouse; assay type: ADME, organism-based; details: in vivo
[8] = system: Mus musculus; test: Inhibition of IGF1R phosphorylation in C57BL/6 mouse at 30 mg/kg, iv by Western blotting; assay type: functional
Summary of the method: (§1)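 Female C57BL/6 mice were dosed iv with compound or vehicle; doses of 3, 10, 30 and 60 mg/kg were used. After 1 h, IGF-1 was given iv at 0.5 mg/kg, and mice were sacrificed 10 min later. Lung tissue was homogenized, and p-IGF1R and p-Akt were analyzed by Western blot. Drug levels in plasma and tissues were measured.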

[9] = system: Rattus norvegicus; test: Dose normalized AUC in iv dosed rat; assay type: ADME, organism-based; details: in vivo
Summary of the method: (§2)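 Intravenous PK: AUC is normalized to dose and expressed per mg/kg.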

[10] = Cmax in C57BL/6 mouse at 10 mg/kg, po; assay type: ADME, organism-based; design: dose 10 mg/kg, route oral; details: in vivo
Summary of the method: (§3)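 Mouse oral PK used a 10 mg/kg dose. AUC is normalized to dose (per mg/kg), and F is oral bioavailability.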

[11] = Tmax in po dosed rat; assay type: ADME, organism-based; details: in vivo
Summary of the method: (§4)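 Rat oral PK used a 5 mg/kg dose. AUC is normalized to dose (per mg/kg), and F is oral bioavailability.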

[12] = system: Mus musculus; test: Dose normalized AUC in iv dosed C57BL/6 mouse; assay type: ADME, organism-based; details: in vivo; summary of the method: as §2
[13] = system: Rattus norvegicus; test: Dose normalized AUC in po dosed rat; assay type: ADME, organism-based; details: in vivo; summary of the method: as §4
[14] = Clearance in iv dosed rat; assay type: ADME, organism-based; details: in vivo
[15] = Cmax in rat at 5 mg/kg, po; assay type: ADME, organism-based; design: dose 5 mg/kg, route oral; details: in vivo; summary of the method: as §4
[16] = system: Mus musculus; test: Dose normalized AUC in po dosed C57BL/6 mouse; assay type: ADME, organism-based; details: in vivo; summary of the method: as §3
[17] = Half life in iv dosed C57BL/6 mouse; assay type: ADME, organism-based; details: in vivo
[18] = Half life in iv dosed rat; assay type: ADME, organism-based; details: in vivo
[19] = Oral bioavailability in rat at 5 mg/kg; assay type: ADME, organism-based; details: in vivo; summary of the method: as §4
[20] = Tmax in po dosed C57BL/6 mouse; assay type: ADME, organism-based; details: in vivo; summary of the method: as §3
[21] = Oral bioavailability in C57BL/6 mouse at 10 mg/kg; assay type: ADME, organism-based; details: in vivo; summary of the method: as §3
[22] = system: Mus musculus; test: Inhibition of AKT phosphorylation in C57BL/6 mouse at 30 mg/kg, iv by Western blotting; assay type: functional, organism-based; design: dose 30 mg/kg; summary of the method: as §1

T2 sequence (P08069 31-736 limits assumed): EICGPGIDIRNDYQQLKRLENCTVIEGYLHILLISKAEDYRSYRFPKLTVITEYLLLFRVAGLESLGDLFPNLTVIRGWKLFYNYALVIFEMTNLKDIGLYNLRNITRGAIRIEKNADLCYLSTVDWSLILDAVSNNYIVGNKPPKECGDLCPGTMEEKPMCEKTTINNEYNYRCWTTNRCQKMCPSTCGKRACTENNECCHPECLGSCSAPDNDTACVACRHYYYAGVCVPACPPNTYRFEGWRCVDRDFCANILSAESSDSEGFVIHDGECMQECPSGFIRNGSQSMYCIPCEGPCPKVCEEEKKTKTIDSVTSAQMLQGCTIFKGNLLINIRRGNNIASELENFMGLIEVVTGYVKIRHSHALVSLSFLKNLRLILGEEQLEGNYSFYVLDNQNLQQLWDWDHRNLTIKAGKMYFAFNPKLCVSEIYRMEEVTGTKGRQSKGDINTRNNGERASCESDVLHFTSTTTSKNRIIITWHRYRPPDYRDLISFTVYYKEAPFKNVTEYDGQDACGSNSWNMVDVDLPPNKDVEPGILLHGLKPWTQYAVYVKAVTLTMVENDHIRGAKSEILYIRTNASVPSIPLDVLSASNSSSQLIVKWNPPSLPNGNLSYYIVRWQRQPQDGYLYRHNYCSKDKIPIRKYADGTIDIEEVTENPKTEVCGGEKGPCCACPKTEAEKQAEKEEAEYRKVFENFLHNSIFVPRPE
T2 sequence (P08069 741-1367 limits assumed): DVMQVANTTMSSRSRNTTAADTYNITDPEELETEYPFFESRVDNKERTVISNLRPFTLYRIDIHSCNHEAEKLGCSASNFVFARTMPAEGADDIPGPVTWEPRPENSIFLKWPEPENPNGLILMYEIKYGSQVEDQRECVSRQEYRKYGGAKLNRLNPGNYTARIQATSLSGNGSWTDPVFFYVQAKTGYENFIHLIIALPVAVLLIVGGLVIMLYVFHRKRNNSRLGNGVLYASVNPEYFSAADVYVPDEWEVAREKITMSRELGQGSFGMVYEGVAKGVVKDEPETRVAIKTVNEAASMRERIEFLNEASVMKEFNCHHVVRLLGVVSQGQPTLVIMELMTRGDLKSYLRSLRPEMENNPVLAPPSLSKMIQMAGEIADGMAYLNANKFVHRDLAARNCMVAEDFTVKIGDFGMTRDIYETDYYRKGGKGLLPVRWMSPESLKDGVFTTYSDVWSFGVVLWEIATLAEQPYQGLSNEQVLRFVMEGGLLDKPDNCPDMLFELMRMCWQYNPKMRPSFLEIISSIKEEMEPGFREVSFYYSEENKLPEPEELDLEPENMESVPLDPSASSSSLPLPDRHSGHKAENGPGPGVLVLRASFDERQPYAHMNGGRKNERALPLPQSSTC
T1 sequence (P04626 whole entry): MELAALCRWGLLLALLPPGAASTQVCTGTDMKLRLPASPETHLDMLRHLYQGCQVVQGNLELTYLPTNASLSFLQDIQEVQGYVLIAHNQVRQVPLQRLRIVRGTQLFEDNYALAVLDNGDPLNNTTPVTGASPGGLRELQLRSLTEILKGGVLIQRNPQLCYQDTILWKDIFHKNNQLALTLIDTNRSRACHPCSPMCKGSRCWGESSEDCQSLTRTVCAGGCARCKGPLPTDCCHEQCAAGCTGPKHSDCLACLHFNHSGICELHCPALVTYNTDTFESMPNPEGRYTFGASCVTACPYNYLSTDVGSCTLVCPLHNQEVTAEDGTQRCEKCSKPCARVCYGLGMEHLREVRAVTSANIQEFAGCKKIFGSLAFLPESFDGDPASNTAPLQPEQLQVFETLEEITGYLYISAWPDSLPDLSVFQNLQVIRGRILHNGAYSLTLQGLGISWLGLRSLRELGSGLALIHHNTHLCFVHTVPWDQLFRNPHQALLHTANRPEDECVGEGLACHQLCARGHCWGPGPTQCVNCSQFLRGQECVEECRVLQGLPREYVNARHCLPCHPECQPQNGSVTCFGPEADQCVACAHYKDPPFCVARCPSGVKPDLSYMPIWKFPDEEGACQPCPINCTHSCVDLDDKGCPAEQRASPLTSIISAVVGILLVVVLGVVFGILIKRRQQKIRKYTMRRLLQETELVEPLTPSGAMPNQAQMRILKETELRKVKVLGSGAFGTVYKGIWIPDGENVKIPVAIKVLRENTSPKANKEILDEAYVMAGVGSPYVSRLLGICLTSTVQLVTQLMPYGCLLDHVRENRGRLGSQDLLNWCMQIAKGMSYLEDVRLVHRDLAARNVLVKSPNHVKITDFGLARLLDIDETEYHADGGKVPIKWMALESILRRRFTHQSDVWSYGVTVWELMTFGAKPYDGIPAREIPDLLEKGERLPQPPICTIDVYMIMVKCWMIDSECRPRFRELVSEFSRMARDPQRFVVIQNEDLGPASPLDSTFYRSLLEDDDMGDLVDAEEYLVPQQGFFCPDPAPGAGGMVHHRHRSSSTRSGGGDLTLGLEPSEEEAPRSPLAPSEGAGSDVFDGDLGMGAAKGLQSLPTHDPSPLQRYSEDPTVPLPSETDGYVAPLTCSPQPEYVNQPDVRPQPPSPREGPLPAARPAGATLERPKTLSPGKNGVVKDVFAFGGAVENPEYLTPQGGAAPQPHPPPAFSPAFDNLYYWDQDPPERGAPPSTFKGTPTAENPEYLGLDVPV
Epidermal growth factor receptor (Homo sapiens, UniProt P00533), sequence (P00533 whole entry): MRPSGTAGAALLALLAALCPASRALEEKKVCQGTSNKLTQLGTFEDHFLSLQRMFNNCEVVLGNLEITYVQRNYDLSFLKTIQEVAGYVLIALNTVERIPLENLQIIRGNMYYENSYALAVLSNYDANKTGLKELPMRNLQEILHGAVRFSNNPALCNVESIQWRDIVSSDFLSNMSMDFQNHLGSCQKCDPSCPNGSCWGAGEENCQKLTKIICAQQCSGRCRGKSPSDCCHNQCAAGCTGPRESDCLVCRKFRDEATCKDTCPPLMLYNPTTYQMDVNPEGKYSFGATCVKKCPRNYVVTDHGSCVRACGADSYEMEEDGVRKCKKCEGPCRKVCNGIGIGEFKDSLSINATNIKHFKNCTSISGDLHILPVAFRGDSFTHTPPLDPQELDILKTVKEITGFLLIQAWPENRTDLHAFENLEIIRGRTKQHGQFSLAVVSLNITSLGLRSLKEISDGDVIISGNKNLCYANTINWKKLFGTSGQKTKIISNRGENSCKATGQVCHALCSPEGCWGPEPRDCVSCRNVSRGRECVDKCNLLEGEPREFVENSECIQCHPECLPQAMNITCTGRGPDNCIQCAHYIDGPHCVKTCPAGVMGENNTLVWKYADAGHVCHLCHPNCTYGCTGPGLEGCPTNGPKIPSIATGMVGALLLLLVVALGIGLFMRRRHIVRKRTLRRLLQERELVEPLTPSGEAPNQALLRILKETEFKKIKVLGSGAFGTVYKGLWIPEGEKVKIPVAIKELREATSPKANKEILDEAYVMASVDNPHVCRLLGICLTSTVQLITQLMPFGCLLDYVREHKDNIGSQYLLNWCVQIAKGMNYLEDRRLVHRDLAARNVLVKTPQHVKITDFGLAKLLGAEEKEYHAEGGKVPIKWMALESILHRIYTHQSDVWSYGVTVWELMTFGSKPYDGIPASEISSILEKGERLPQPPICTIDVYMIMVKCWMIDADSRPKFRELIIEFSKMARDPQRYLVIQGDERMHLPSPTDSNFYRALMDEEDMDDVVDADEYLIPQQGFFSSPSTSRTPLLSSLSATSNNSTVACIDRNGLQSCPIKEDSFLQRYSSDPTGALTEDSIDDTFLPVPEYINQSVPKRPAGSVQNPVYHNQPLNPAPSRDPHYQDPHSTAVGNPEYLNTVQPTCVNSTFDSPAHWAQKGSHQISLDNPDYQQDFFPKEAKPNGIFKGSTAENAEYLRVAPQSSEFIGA

SMILES | pIC50 [1] | pIC50 [2] | IC50 [3] [nM] | further results
Cc1cc(Cl)c2oc(Nc3ccc(-c4nn([C@H]5CC[C@@H](N6CCN(C)CC6)CC5)c5ncnc(N)c45)cc3)nc2c1 | 5.28 | 6.46 | 1130 | –
Nc1ncnc2c1c(-c1ccc(Nc3nc4cccc(Cl)c4o3)cc1)nn2[C@H]1CC[C@H](N2CCOCC2)CC1 | 6.48 | 7.38 | 1020 | –
CN1CCN([C@H]2CC[C@@H](n3nc(-c4ccc(Nc5nc6cc(Cl)ccc6o5)c(F)c4)c4c(N)ncnc43)CC2)CC1 | – | 6.38 | 1470 | –
Cc1cc(-c2nn([C@H]3CC[C@H](N4CCN(C)CC4)CC3)c3ncnc(N)c23)ccc1Nc1nc2cccc(Cl)c2o1 | – | 6.71 | 156 | –
CC(C)N1CCN([C@H]2CC[C@H](n3nc(-c4ccc(Nc5nc6cccc(Cl)c6o5)cc4)c4c(N)ncnc43)CC2)CC1 | 8.01 | 7.35 | 53.7 | –
CN1CCN([C@H]2C[C@@H](c3nc(-c4ccc5ccc(-c6ccccc6)nc5c4)c4c(N)nccn43)C2)CC1 | – | – | – | pIC50 [4]: < 4.52; pIC50 [5]: < 4.52; pIC50 [6]: 7.19
COC(=O)c1cccc2nc(Nc3ccc(-c4nn([C@H]5CC[C@@H](N6CCN(C)CC6)CC5)c5ncnc(N)c45)cc3)oc12 | – | 6.75 | 3590 | –
COCCCN1CCN([C@H]2CC[C@@H](n3nc(-c4ccc(Nc5nc6cccc(Cl)c6o5)cc4)c4c(N)ncnc43)CC2)CC1 | 6.40 | 6.37 | 874 | –
COCCCN1CCC(N2CCC(n3nc(-c4ccc(Nc5nc6cccc(Cl)c6o5)cc4)c4c(N)ncnc43)CC2)CC1 | 7.86 | 6.55 | 264 | –
CC(C)N1CCN([C@H]2CC[C@@H](n3nc(-c4ccc(Nc5nc6cccc(Cl)c6o5)cc4)c4c(N)ncnc43)CC2)CC1 | 7.21 | 6.76 | 322 | –
CN1CCN([C@H]2CC[C@@H](n3nc(-c4ccc(Nc5nc6cc(Cl)cc(Cl)c6o5)cc4)c4c(N)ncnc43)CC2)CC1 | – | 6.23 | 639 | –
CN1CCC(N2CCC(n3nc(-c4ccc(Nc5nc6cccc(Cl)c6o5)cc4)c4c(N)ncnc43)CC2)CC1 | 7.84 | 6.97 | 99 | –
CC(C)N1CCC(N2CCC(n3nc(-c4ccc(Nc5nc6cccc(Cl)c6o5)cc4)c4c(N)ncnc43)CC2)CC1 | 7.82 | 6.94 | 97 | –
CN1CCN([C@H]2CC[C@@H](n3nc(-c4ccc(Nc5nc6cccc(Cl)c6o5)cc4)c4c(N)ncnc43)CC2)CC1 | 6.70 | 7.11 | 393 | –
CN1CCN([C@H]2CC[C@H](n3nc(-c4ccc(Nc5nc6cccc(Cl)c6o5)cc4)c4c(N)ncnc43)CC2)CC1 | 8.12 | 7.90 | 31.5 | clearance [7]: 31.8 mL/min/kg; inhibition in vivo at 30 mg/kg [8]: 50%; AUC [9]: 1260 ng·h/mL; Cmax [10]: 170 nM; Tmax [11]: 8 h; AUC [12]: 940 ng·h/mL; AUC [13]: 380 ng·h/mL; clearance [14]: 15.2 mL/min/kg; Cmax [15]: 160 nM; pEC50 [4]: < 6.00; pIC50 [4]: 5.64; pIC50 [5]: 6.47; AUC [16]: 190 ng·h/mL; half-life [17]: 2.4 h; half-life [18]: 8.4 h; bioavailability [19]: 30%; pIC50 [6]: 6.68; Tmax [20]: 3 h; bioavailability [21]: 20%; inhibition [22]: Active
CN1CCN([C@H]2CC[C@@H](n3nc(-c4ccc(Nc5nc6cccc(C#N)c6o5)cc4)c4c(N)ncnc43)CC2)CC1 | – | 6.95 | 2810 | –
Cc1cc(C)c2oc(Nc3ccc(-c4nn([C@H]5CC[C@@H](N6CCN(C)CC6)CC5)c5ncnc(N)c45)cc3F)nc2c1 | 5.39 | 6.80 | 2270 | –
COCCCN1CCN([C@H]2CC[C@H](n3nc(-c4ccc(Nc5nc6cccc(Cl)c6o5)cc4)c4c(N)ncnc43)CC2)CC1 | 7.67 | 7.14 | 108 | –
CN1CCN([C@H]2CC[C@H](n3nc(-c4ccc(Nc5nc6cccc(Cl)c6o5)c(Cl)c4)c4c(N)ncnc43)CC2)CC1 | 7.54 | 7.31 | 63 | –
Cc1cc(Br)c2oc(Nc3ccc(-c4cn([C@H]5CC[C@@H](N6CCN(C)CC6)CC5)c5ncnc(N)c45)cc3F)nc2c1 | < 4.20 | 7.03 | 1450 | –
CN(C)C(=O)CN1CCN([C@H]2CC[C@H](n3nc(-c4ccc(Nc5nc6cccc(Cl)c6o5)cc4)c4c(N)ncnc43)CC2)CC1 | 7.67 | 6.90 | 1840 | –
CN1CCN([C@H]2CC[C@H](n3nc(-c4ccc(Nc5nc6cccc(Cl)c6o5)cc4Cl)c4c(N)ncnc43)CC2)CC1 | 7.81 | 8.39 | – | –
CN1CCN([C@H]2CC[C@@H](n3nc(-c4ccc(Nc5nc6cccc(Cl)c6o5)c(F)c4)c4c(N)ncnc43)CC2)CC1 | 5.87 | 7.14 | 852 | –
Cc1cc(Nc2nc3cccc(Cl)c3o2)ccc1-c1nn([C@H]2CC[C@H](N3CCN(C)CC3)CC2)c2ncnc(N)c12 | 6.32 | 7.66 | 530 | –
CN1CCN([C@H]2CC[C@H](n3nc(-c4ccc(Nc5nc6cccc(Cl)c6o5)c(F)c4)c4c(N)ncnc43)CC2)CC1 | 7.80 | 8.12 | 37 | pEC50 [4]: < 6.00; pIC50 [4]: 5.54; pIC50 [5]: 6.44; pIC50 [6]: 7.06
CN1CCN([C@H]2CC[C@@H](n3nc(-c4ccc(Nc5nc6ccccc6o5)cc4)c4c(N)ncnc43)CC2)CC1 | – | 6.09 | 1660 | –

— ChEMBL document CHEMBL1255185, “Substituted 4-amino-1H-pyrazolo[3,4-d]pyrimidines as multi-targeted inhibitors of insulin-like growth factor-1 receptor (IGF1R) and members of ErbB-family receptor kinases” (Bioorg Med Chem Lett, 2010)
